Twelve compounds from PubChem BioAssay can be followed below.

Activity calls are given as the source filed them.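 The calls were made as follows, unless noted: active = viability at or below 30% in both replicate assays; inconclusive = viability at or below 30% in just one of the two assays; inactive = the rest.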

Test [1] is described as follows: Her2 expression decrease, cell viability multiplex – SKBR3 breast tumor cells, AlphaScreen, ATP viability, primary screen (AID 461;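 active = Her2 level under about 52% in both replicate screens, with viability over 70% of control, limit read from the data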;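 as to Her2 level: lower value means less Her2 protein in the cells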;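 as to viability: percent of carrier control wells set as 100% viability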). The conditions noted are these: SKBR3 Her2 protein level, 18-24 h, measured here: SKBR3 viability, ATP luminescence, at 10 µM.
Test [2] has as its target Receptor tyrosine-protein kinase erbB-2 (Homo sapiens) (UniProt P04626). The test is described as above. The settings on record: 18-24 h, at 10 µM, stronger effect = lower value.
Test [3] can be described thus: reduced viability of SK-BR-3 breast cancer cells – cell-based, 24 h, human, pilot screen (AID 572;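 active = viability at or below 10% of carrier control in both of two separate runs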;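 also: compound exposure lasted between 18 and 24 h rather than exactly 24 h; 100% = carrier-treated control wells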). The conditions noted are these: SK-BR-3 viability, CellTiter-Glo luminescence, at 10 µM, stronger effect = lower value. (In general: Cellular ATP, detected with luciferase, serves as a proxy for viable cell number.)
Test [4] is described as follows: HUVEC growth inhibition – cell-based, human, primary screen (AID 575).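 Also: 100% = median of untreated cell wells with 0.1% DMSO on each plate.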 The settings on record: HUVEC proliferation, CellTiter-Glo luminescence, 72 h; at 10 µM; stronger effect = lower value. In a few lines:
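system = HUVEC primary cells | amount = 1250 cells/well | buffer or medium = supplemented EBM, 2% fetal bovine serum | dosing = single-point 10 µM, DMSO 0.1% final | times = 72 h compound incubation | detection = CTG luminescence | read-out = % viability relative to median vehicle-well signal on each plate | control set = vehicle and MePR control wells | format = collagen-coated 384-well format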

Test [5] can be described thus: H69AR cell proliferation blockers – human, duplicate replicates, primary screen (AID 580;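 active = viability at or under a set limit in both replicates, limit being median viability minus 3 SD, cut at about 48% in these data, passing the limit was not always enough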;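 also: 100% = mean luminescence of untreated wells and 0% = no signal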). The settings on record: H69AR lung tumor cells viability, ATP luminescence, 72 h; at 10 µM; stronger effect = lower value.
The nature of test [6]: MRP1 drug-resistance reversers in H69AR cells – cell-based, doxorubicin co-treatment, pilot screen (AID 601;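 active = viability loss from added drug above about 55%, and viability with drug at most 40%, in both replicates, limit read from the data, passing the limit was not always enough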). The settings on record: CellTiter-Glo, 72 h, at 10 µM; for differential viability (reversal): stronger effect = higher value.
A short description of test [7]: yeast transport mutant growth inhibition pilot in 384-well plates, post-Golgi transport modulator project (AID 636; in the data active = inhibition above about 31%). The settings on record: absorbance 615 nm, about 18 h, stronger effect = higher value.
The nature of test [8]: growth suppression of yeast trafficking mutant, preliminary HTS, modulators of trafficking downstream of Golgi apparatus project, 1536-format plate, OD 615 nm (AID 637; in the data active = inhibition above about 30%). The conditions noted are these: yeast transport mutant growth, absorbance 615 nm, 18 h; stronger effect = higher value.
Setting [9] is: H69AR cells + 2 uM doxorubicin, measured here: viability with 2 uM doxorubicin, stronger effect = lower value.
The mark [10] stands for this setting: H69AR cells, compound alone cytotoxicity.

Sequence of Receptor tyrosine-protein kinase erbB-2 (Homo sapiens) (P04626 whole entry, looked up): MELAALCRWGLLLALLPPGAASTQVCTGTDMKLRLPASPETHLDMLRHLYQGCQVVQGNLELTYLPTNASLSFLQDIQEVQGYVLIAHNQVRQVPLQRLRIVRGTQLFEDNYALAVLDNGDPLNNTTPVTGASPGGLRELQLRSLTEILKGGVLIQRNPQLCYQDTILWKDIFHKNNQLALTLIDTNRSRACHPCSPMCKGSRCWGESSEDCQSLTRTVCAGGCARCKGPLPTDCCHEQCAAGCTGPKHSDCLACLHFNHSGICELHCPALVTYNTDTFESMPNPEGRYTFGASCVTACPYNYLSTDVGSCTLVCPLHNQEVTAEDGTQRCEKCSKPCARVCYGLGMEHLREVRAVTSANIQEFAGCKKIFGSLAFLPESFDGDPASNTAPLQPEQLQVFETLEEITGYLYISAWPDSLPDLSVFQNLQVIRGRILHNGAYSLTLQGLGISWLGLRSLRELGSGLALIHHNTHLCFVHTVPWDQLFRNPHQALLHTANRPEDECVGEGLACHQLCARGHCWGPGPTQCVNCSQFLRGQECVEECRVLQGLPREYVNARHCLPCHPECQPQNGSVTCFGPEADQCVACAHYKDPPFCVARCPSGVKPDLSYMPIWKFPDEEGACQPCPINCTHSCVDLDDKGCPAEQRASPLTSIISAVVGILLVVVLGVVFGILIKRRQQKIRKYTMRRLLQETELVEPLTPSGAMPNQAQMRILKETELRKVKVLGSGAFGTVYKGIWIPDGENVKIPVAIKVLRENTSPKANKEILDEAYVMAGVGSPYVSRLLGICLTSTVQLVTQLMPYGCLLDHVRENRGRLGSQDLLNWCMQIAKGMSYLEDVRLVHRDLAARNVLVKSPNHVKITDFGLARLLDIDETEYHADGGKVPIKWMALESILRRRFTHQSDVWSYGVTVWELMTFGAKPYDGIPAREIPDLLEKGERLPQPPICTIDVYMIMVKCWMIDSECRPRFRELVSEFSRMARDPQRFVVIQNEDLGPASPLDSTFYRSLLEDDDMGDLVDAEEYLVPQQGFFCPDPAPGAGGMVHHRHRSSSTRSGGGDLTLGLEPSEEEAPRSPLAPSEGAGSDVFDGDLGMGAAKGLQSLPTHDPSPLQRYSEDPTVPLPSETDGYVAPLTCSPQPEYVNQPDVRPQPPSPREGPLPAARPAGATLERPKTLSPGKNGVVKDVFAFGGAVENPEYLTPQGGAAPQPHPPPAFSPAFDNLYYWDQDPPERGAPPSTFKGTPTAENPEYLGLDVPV

As to `COc1cccc(-n2c(SC3CCOC3=O)nc3ccccc3c2=O)c1` (stereo not given), the viability (as a rule, a read-out of living cells in per cent, often relative to untreated cells) is 94.5% in test [1]; 94.5% (inactive) in test [3]; 88.2% (inactive) in test [4]; 94.4% (inactive) in test [5]; 83.8% in test [6] (setting [9]); 94.4% in test [6] (setting [10]). Further, in test [2], the Her2 level is 99.5% (inactive). In test [6] (H69AR cells + 2 uM doxorubicin), the differential viability (reversal) was 10.5% (inactive). Besides, the inhibition (commonly the change of the read-out against control, counted positive when it falls) in test [7] is -5.2% (inactive); in test [8] it was -6.03% (inactive).

As to `CC(=O)c1c(C)[nH]c(C(=O)Nc2ccc3c(c2)OCCO3)c1C`, the viability in test [1] is 102%; in test [3] it was 102% (inactive); in test [4], 86.1% (inactive); in test [5] it was 92.9% (inactive); in test [6] (setting [9]), 74.8%; in test [6] (setting [10]) it was 92.9%. Also, the Her2 level in test [2] is 92% (inactive). Further, the differential viability (reversal) in test [6] (H69AR cells + 2 uM doxorubicin) was 18.1% (inactive). Moreover, the inhibition in test [7] is -0.26% (inactive); in test [8], 2.42% (inactive).

`CC(C)N(C=O)C1(C(=O)NC2CCCCC2)CCCCC1`: the viability in test [1] is 100%; in test [3], 100% (inactive); in test [4] it was 97.9% (inactive); in test [5], 112% (inactive); in test [6] (setting [9]), 97.9%; in test [6] (setting [10]), 112%. For the same compound, the Her2 level in test [2] was 106% (inactive). In test [6] (H69AR cells + 2 uM doxorubicin), the differential viability (reversal) is 13.7% (inactive). Besides, the inhibition in test [7] was -0.53% (inactive); in test [8], -6.61% (inactive).

Turning to `CC(NC(=O)Nc1ccccc1)C(c1cccs1)N1CCOCC1` (stereo not given), the viability in test [1] is 108%; in test [3], 108% (inactive); in test [4], 99.5% (inactive); in test [5], 110% (inactive); in test [6] (setting [9]), 93.5%; in test [6] (setting [10]), 110%. The Her2 level in test [2] is 107% (inactive). Moreover, the differential viability (reversal) in test [6] (H69AR cells + 2 uM doxorubicin) is 16.3% (inactive). Besides, the inhibition in test [7] is -0.38% (inactive); in test [8] it was 4.83% (inactive).

Take `CCC(=O)N1CCc2cc(Br)cc(S(=O)(=O)N3CCCCCC3)c21`: the viability in test [1] was 88.5%; in test [3], 88.5% (inactive); in test [4], 97.2% (inactive); in test [5], 95.5% (inactive); in test [6] (setting [9]), 93.4%; in test [6] (setting [10]), 95.5%. Further, in test [2], the Her2 level was 87% (inactive). For the same compound, the differential viability (reversal) in test [6] (H69AR cells + 2 uM doxorubicin) was 2.03% (inactive). The inhibition in test [7] was -3.03% (inactive); in test [8], 4.91% (inactive).

With `Cc1ccccc1-c1nc(CN2CCC(C(=O)NCc3cccnc3)CC2)c(C)o1`, the viability in test [1] is 88.5%; in test [3], 88.5% (inactive); in test [4], 85.7% (inactive); in test [5] it was 87.1% (inactive); in test [6] (setting [9]), 86.3%; in test [6] (setting [10]), 87.1%. In addition, in test [2], the Her2 level is 82.5% (inactive). Besides, the differential viability (reversal) in test [6] (H69AR cells + 2 uM doxorubicin) was 0.825% (inactive). The figures for the inhibition in test [7] and in test [8] were -1.71% (inactive) and 0% (inactive), respectively.

As for `CC(=O)N(C(C)=O)c1c(C#N)c(C)n(-c2ccccc2)c1C(=O)c1ccccc1`, the viability is 86.5% in test [1]; 86.5% (inactive) in test [3]; 78.4% (inactive) in test [4]; 77.9% (inactive) in test [5]; 87% in test [6] (setting [9]); 77.9% in test [6] (setting [10]). Also, the Her2 level in test [2] is 88% (inactive). For the same compound, in test [6] (H69AR cells + 2 uM doxorubicin), the differential viability (reversal) is -9.1% (inactive). Also, the inhibition is -2.53% (inactive) in test [7] and -2.58% (inactive) in test [8].

Turning to `CC(=O)Nc1cc2c(nc1C)nc(C)n2Cc1ccc(Br)cc1`, the viability was 76% in test [1]; 76% (inactive) in test [3]; 90% (inactive) in test [4]; 108% (inactive) in test [5]; 95.3% in test [6] (setting [9]); 108% in test [6] (setting [10]). For the same compound, in test [2], the Her2 level was 88% (inactive). The differential viability (reversal) in test [6] (H69AR cells + 2 uM doxorubicin) is 12.7% (inactive). Also, the inhibition in test [7] was -4.4% (inactive); in test [8], 0.33% (inactive).

With `N#Cc1ccccc1NC(=O)CSc1nnc(-c2ccccc2)n1-c1ccccc1`, the viability in test [1] is 81.5%; in test [3] it was 81.5% (inactive); in test [4] it was 102% (inactive); in test [5] it was 30.3% (active); in test [6] (setting [9]) it was 93.8%; in test [6] (setting [10]) it was 30.3%. Moreover, the Her2 level in test [2] is 83% (inactive). Further, in test [6] (H69AR cells + 2 uM doxorubicin), the differential viability (reversal) is -63.4% (inactive). Moreover, the inhibition was 1.49% (inactive) in test [7] and -0.32% (inactive) in test [8].

On to `O=C(c1c(F)cccc1F)N(Cc1ccccn1)C1CCCC1`, for which the viability in test [1] was 78%; in test [3], 78% (inactive); in test [4], 106% (inactive); in test [5], 93.6% (inactive); in test [6] (setting [9]), 88.9%; in test [6] (setting [10]), 93.6%. The Her2 level in test [2] was 108% (inactive). In test [6] (H69AR cells + 2 uM doxorubicin), the differential viability (reversal) was 4.68% (inactive). The inhibition in test [7] is 3.6% (inactive); in test [8] it was 26.3% (inactive).

For the compound `CC1(C)CC(=O)c2cnc(NCc3ccco3)nc2C1`, the viability in test [1] is 99%; in test [3], 99% (inactive); in test [4] it was 114% (inactive); in test [5] it was 96.2% (inactive); in test [6] (setting [9]), 85.2%; in test [6] (setting [10]), 96.2%. Besides, the Her2 level in test [2] was 107% (inactive). Further, the differential viability (reversal) in test [6] (H69AR cells + 2 uM doxorubicin) was 11% (inactive). For the same compound, the inhibition in test [7] was -10.4% (inactive); in test [8], -8.83% (inactive).

With `CC(Oc1ccc(Br)cc1)C(=O)N1CCc2ccccc21` (stereo not given), the viability in test [1] was 85.5%; in test [3], 85.5% (inactive); in test [4] it was 107% (inactive); in test [5], 96.9% (inactive); in test [6] (setting [9]), 87.6%; in test [6] (setting [10]), 96.9%. The Her2 level in test [2] is 96.5% (inactive). Besides, in test [6] (H69AR cells + 2 uM doxorubicin), the differential viability (reversal) is 9.3% (inactive). The inhibition was -2.76% (inactive) in test [7] and -3.02% (inactive) in test [8].
